Assay results reported in ChEMBL document CHEMBL4229549, “Discovery and structural characterization of peficitinib (ASP015K) as a novel and potent JAK inhibitor” (Bioorg Med Chem, 2018).

Assays:
[1] = target: T1, Tyrosine-protein kinase JAK3 (Homo sapiens, UniProt P52333); experiment: Inhibition of recombinant human N-terminal His-tagged JAK3 catalytic domain (795 to 1124 residues) expressed in baculovirus expression system using Biotin-Lyn-Substrate2 after 1 hr by ELISA
T1 sequence (P52333 whole entry): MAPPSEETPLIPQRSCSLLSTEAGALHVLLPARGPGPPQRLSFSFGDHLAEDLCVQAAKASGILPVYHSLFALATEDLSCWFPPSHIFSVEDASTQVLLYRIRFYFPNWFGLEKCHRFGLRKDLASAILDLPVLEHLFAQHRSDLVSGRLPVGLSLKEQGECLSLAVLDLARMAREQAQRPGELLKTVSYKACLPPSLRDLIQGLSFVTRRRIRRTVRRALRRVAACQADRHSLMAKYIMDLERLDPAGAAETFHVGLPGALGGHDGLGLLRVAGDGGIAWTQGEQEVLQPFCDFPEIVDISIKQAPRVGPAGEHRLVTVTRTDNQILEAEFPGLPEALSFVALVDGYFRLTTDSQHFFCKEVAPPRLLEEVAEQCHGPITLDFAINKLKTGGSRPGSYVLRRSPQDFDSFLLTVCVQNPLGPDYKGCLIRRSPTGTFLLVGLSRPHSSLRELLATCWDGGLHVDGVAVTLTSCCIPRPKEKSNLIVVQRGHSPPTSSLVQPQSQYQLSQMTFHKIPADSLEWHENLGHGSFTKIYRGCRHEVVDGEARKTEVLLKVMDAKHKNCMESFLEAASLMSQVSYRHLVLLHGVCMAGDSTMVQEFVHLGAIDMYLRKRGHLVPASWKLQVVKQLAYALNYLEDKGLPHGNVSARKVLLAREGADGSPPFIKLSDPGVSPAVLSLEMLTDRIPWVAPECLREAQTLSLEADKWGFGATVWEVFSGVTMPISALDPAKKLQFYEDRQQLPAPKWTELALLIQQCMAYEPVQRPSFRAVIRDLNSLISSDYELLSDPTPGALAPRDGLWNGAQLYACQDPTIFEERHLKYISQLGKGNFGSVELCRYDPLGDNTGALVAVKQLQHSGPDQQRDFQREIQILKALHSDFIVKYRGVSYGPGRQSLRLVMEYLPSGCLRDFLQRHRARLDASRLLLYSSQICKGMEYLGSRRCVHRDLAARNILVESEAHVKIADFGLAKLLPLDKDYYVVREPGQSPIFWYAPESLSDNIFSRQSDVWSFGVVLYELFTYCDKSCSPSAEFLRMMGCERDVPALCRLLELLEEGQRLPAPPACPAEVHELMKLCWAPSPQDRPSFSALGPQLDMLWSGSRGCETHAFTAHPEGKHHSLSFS
Method in brief: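 Human JAK3 kinase domain with 250 nM biotinylated Lyn substrate peptide and 8 µM ATP (final). Reaction started with enzyme, run 1 h at room temperature on streptavidin plate. Phosphorylation read by anti-phosphotyrosine HRP ELISA. Run in duplicate.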

[2] = target: Tyrosine-protein kinase JAK1 (Homo sapiens, UniProt P23458); experiment: Inhibition of recombinant human N-terminal GST-tagged JAK1 catalytic domain (850 to 1154 residues) expressed in baculovirus expression system using Biotin-Lyn-Substrate2 after 1 hr by ELISA
Sequence of Tyrosine-protein kinase JAK1 (P23458 whole entry, the tested form may be a part): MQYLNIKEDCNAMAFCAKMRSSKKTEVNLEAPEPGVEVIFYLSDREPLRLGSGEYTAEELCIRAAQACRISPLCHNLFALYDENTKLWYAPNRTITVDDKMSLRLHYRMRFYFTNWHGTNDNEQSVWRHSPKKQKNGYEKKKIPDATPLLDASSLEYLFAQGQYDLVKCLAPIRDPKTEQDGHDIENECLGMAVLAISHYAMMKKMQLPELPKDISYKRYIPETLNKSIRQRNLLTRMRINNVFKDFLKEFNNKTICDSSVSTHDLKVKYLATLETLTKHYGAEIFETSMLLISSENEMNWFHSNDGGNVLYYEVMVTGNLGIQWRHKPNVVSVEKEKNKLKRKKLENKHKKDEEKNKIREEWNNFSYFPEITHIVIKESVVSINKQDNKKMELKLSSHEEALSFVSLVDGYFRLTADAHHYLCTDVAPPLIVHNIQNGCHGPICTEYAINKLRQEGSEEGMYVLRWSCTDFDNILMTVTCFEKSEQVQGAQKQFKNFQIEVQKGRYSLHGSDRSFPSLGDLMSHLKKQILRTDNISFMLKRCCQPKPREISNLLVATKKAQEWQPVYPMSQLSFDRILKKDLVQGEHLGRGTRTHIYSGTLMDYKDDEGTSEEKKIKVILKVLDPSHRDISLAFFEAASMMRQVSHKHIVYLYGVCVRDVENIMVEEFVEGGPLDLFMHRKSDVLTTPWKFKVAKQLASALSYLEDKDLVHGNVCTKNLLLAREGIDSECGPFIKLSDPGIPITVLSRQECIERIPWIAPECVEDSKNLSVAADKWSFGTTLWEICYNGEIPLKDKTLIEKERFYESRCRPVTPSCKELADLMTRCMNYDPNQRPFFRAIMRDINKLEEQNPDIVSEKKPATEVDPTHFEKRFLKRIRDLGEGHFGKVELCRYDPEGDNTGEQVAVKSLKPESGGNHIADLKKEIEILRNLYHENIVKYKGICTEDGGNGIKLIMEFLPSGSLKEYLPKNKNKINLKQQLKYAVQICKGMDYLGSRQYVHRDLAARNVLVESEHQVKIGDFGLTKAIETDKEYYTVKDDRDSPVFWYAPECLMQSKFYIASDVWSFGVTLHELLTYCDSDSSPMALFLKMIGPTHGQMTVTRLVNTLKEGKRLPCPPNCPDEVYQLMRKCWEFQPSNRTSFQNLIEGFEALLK

[3] = target: Tyrosine-protein kinase JAK2 (Homo sapiens, UniProt O60674); experiment: Inhibition of recombinant human N-terminal His-tagged JAK2 catalytic domain (826 to 1132 residues) expressed in baculovirus expression system using Biotin-Lyn-Substrate2 after 1 hr by ELISA
Sequence of Tyrosine-protein kinase JAK2 (O60674 whole entry, the tested form may be a part): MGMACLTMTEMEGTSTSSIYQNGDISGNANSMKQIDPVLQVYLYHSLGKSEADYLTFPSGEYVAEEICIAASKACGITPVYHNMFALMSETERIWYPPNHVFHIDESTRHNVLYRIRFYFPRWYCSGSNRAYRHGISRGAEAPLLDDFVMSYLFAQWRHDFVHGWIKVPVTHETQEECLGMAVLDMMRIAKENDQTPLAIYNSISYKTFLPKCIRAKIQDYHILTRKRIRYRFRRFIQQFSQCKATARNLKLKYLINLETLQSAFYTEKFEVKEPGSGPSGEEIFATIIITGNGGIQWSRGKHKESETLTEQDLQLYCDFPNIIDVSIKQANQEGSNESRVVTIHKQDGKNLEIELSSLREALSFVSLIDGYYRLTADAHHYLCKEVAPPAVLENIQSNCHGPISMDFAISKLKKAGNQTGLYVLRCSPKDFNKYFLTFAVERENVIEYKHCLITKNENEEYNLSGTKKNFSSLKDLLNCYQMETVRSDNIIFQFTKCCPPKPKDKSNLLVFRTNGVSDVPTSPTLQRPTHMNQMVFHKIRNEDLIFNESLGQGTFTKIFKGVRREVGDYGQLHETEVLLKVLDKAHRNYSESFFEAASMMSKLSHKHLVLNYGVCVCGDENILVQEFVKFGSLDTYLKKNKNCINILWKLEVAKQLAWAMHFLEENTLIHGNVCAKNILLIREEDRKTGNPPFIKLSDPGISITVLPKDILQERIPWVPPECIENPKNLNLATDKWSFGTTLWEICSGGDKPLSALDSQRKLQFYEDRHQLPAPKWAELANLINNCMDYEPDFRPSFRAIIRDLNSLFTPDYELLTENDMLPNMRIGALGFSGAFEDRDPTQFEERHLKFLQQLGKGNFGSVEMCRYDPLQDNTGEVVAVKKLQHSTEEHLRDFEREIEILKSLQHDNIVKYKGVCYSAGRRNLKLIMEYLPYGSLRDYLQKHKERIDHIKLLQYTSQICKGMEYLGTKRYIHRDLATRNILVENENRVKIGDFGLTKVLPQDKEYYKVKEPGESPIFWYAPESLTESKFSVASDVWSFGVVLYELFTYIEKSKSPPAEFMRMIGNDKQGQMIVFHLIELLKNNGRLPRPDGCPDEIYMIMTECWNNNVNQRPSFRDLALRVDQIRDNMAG

[4] = Intrinsic clearance in Sprague-Dawley rat liver microsomes at 0.2 uM in presence of NADPH by LC-MS/MS analysis; type: ADME, microsome; details: read-out: CLH
Method in brief: (§1)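 Compound at 0.2 or 1.0 µM incubated with male SD rat liver microsomes (0.2 mg protein/mL) plus 1 mM NADPH and 0.1 mM EDTA in 100 mM phosphate buffer at 37°C. Percentage remaining was measured by LC/MS/MS. Run in duplicate.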

[5] = Intrinsic clearance in rat liver microsomes; type: ADME, microsome; details: read-out: CLH; method in brief: as §1
[6] = Inhibition of JAK1/JAK3 in rat splenocytes assessed as reduction in IL-2-induced T cell proliferation; type: cell-based
Method in brief: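 Male Lewis rat splenocytes, 1.5×10^6 cells/mL in RPMI1640 with 10% FBS and 50 µM 2-mercaptoethanol, primed with concanavalin A 24 h at 37°C to induce IL-2 receptor. Then incubated with IL-2 plus compound at designated concentrations for 3 days. Proliferation read by alamarBlue after 6 h (ex 545/em 590 nm). Duplicate or triplicate wells, IC50 by linear or Sigmoid-Emax regression.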

[7] = Cmax in Sprague-Dawley rat at 1 mg/kg, po administered as single dose by LC-MS/MS analysis; type: ADME, organism-based; parameters: dose 1 mg/kg, route oral; details: in vivo
Method in brief: (§2)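 Male SD rats (Crl:CD(SD), 7 weeks old), food deprived before dosing; single oral dose of 1 mg/kg in 0.5 w/v% methylcellulose. Blood was sampled at multiple time points up to 24 h. Unchanged compound in plasma was measured by LC/MS/MS. Parameters were calculated from mean plasma concentrations (n=3) at each time point.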

[8] = Oral bioavailability in Sprague-Dawley rat at 1 mg/kg administered as single dose by LC-MS/MS analysis; type: ADME, organism-based; details: in vivo
Method in brief: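 Fasted male SD rats, 7 weeks old, given 1 mg/kg as a single dose, orally in 0.5 w/v% methylcellulose and intravenously in 10 v/v% propylene glycol. Plasma was sampled up to 24 h and unchanged compound measured by LC/MS/MS. Bioavailability was derived from mean concentrations (n=3 per time point).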

[9] = AUC (0 to infinity) in Sprague-Dawley rat at 1 mg/kg, po administered as single dose by LC-MS/MS analysis; type: ADME, organism-based; parameters: dose 1 mg/kg, route oral, time infinity; details: in vivo; method in brief: as §2
[10] = Half life in Sprague-Dawley rat at 1 mg/kg, iv administered as single dose by LC-MS/MS analysis; type: ADME, organism-based; details: in vivo
Method in brief: as §2, with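 “intravenous” for “oral”, “10 v/v% propylene glycol.” for “0.5 w/v% methylcellulose.”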

[11] = AUC (0 to infinity) in Sprague-Dawley rat at 1 mg/kg, iv administered as single dose by LC-MS/MS analysis; type: ADME, organism-based; parameters: dose 1 mg/kg, time infinity, route intravenous; details: in vivo
Method in brief: as §2, with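 “intravenous” for “oral”, “10 v/v% propylene glycol.” for “0.5 w/v% methylcellulose.”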

[12] = Half life in Sprague-Dawley rat at 1 mg/kg, po administered as single dose by LC-MS/MS analysis; type: ADME, organism-based; details: in vivo; method in brief: as §2
[13] = Total clearance in Sprague-Dawley rat at 1 mg/kg, iv administered as single dose by LC-MS/MS analysis; type: ADME, organism-based; details: in vivo
Method in brief: as §2, with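 “intravenous” for “oral”, “10 v/v% propylene glycol.” for “0.5 w/v% methylcellulose.”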

[14] = Tmax in Sprague-Dawley rat at 1 mg/kg, po administered as single dose by LC-MS/MS analysis; type: ADME, organism-based; details: in vivo; method in brief: as §2
[15] = Inhibition of JAK1/JAK3 in Lewis rat splenocytes assessed as reduction in IL-2-induced T cell proliferation after 3 days by alamar blue assay; type: cell-based; details: 72 h
[16] = Volume of distribution at steady state in Sprague-Dawley rat at 1 mg/kg, iv administered as single dose by LC-MS/MS analysis; type: ADME, organism-based; details: in vivo, read-out: Vdss
Method in brief: as §2, with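 “intravenous” for “oral”, “10 v/v% propylene glycol.” for “0.5 w/v% methylcellulose.”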

Compound	IC50 [1] [nM]	IC50 [2] [nM]	IC50 [3] [nM]	CLint scaled at 0.2 µM [4] [mL/min/kg]	also measured
NC(=O)c1cnc2[nH]ccc2c1NC12CC3CC(CC(C3)C1)C2	10	110	120		
NC(=O)c1cnc2[nH]ccc2c1NC1C2CC3CC1CC(F)(C3)C2 (configuration not stated)	2.1	19	11	> 1000	
C[C@@H]1CCCC[C@@H]1Nc1c(C(N)=O)cnc2[nH]ccc12					CLint scaled [5]: > 1000 mL/min/kg; IC50 [6]: 86 nM
COC12CC3CC(C1)C(Nc1c(C(N)=O)cnc4[nH]ccc14)C(C3)C2 (configuration not stated)	0.63	7.8	5	> 1000	
Br.NC(=O)c1cnc2[nH]ccc2c1NC1C2CC3CC1CC(O)(C3)C2 (configuration not stated)				124	Cmax [7]: 126 ng/mL; bioavailability [8]: 45.9%; AUC(0-inf) [9]: 264 ng·h/mL; half-life [10]: 4.72 h; AUC(0-inf) [11]: 575 ng·h/mL; half-life [12]: 2.12 h; clearance [13]: 29 mL/min/kg; Tmax [14]: 0.25 h; IC50 [15]: 10 nM; Vd [16]: 1.83 L/kg
NC(=O)c1cnc2[nH]ccc2c1N[C@@H]1C[C@H]2CC[C@@H]1C2 (racemic)	3.2	24	15	859	
NC(=O)c1cnc2[nH]ccc2c1NC1C2CC3CC(C2)CC1C3 (configuration not stated)	2.1	12	11	> 1000	
